Reference: ChEMBL document CHEMBL1795208 (J Med Chem, 2011)

How the values were obtained:
Type in all cases: functional, cell-based
SK-BR-3 = experiment: Antiproliferative activity against human SKBR3 cells expressing HER2 after 72 hrs by MTS/PMS assay; conditions: SK-BR-3, 72 h
Outline: (§1)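 Cells kept in Advanced DMEM/F12 (1:1) with non-essential amino acids, 2 mM L-glutamine, penicillin, streptomycin and 10% FBS at 37 °C, 5% CO2. Seeded at 2000/well, attached overnight. Compound added in DMSO across a concentration range (1% DMSO final) for 72 h. Viable cells read by MTS/PMS and normalized to 1% DMSO controls (100%). IC50 taken from separate triplicate experiments.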

B16-F10 = experiment: Antiproliferative activity against mouse B16F10 cells after 72 hrs by MTS/PMS assay; conditions: B16-F10, 72 h; outline: as §1
[1] = Antiproliferative activity against human JMAR cells after 72 hrs by MTS/PMS assay; outline: as §1
[2] = Antiproliferative activity against human androgen-dependent LNCaP-LN3 cells after 72 hrs by MTS/PMS assay; conditions: LNCaP-LN3, 72 h; outline: as §1
[3] = Antiproliferative activity against human androgen-independent PC3MM2 cells after 72 hrs by MTS/PMS assay; conditions: PC3MM2, 72 h; outline: as §1
[4] = Antiproliferative activity against human MDA1986 cells after 72 hrs by MTS/PMS assay; conditions: MDA1986, 72 h; outline: as §1
MCF7 = experiment: Antiproliferative activity against human MCF7 cells expressing estrogen receptor after 72 hrs by MTS/PMS assay; conditions: MCF7, 72 h; outline: as §1
SK-MEL-28 = experiment: Antiproliferative activity against human SK-MEL-28 cells after 72 hrs by MTS/PMS assay; conditions: SK-MEL-28, 72 h; outline: as §1

IC50 (SK-BR-3) [µM]	IC50 (B16-F10) [µM]	IC50 (MCF7) [µM]	IC50 (SK-MEL-28) [µM]	SMILES	IC50 [1] [µM]	IC50 [2] [µM]	IC50 [3] [µM]	IC50 [4] [µM]
> 100	9.37	> 100	12.4	COc1cccc(-c2cc(C(=O)Nc3cc4ccc(O[C@@H]5C[C@H](O)CO5)c(C)c4oc3=O)ccc2OC)c1	6.19	4.96	26.8	18.8
8.98	11.8	10.2	11.4	COc1cccc(-c2cc(C(=O)Nc3cc4ccc(OC5CNC[C@@H](O)[C@H]5O)c(OC)c4oc3=O)ccc2OC)c1 (stereo partly drawn)	11.6	12.2	14.4	21.7
0.97	0.41	1.39	6.14	COc1cccc(-c2cc(C(=O)Nc3cc4ccc(OC5CCN(C)CC5)c(OC)c4oc3=O)ccc2OC)c1	13.1	4.75	3.71	13.1
> 50	12.4	> 50	20.9	COc1cccc(-c2cc(C(=O)Nc3cc4ccc(OC5CCCN(C(C)=O)C5)c(C)c4oc3=O)ccc2OC)c1 (stereo not drawn)	15.1	1.23	3.42	22.4
2.27	1.84	2.9	7.19	COc1cccc(-c2cc(C(=O)Nc3cc4cc(OC)c(OC5CCCNC5)c(C)c4oc3=O)ccc2OC)c1 (stereo not drawn)	5.7	3.66	2.59	6.4
2.61	0.64	3.29	14.7	COc1cccc(-c2cc(C(=O)Nc3cc4ccc(OC5CCCNC5)c(OC)c4oc3=O)ccc2OC)c1 (stereo not drawn)	12.7	12.7	10.4	12.8
6.71	8.56	42.6	15.8	COc1cccc(-c2cc(C(=O)Nc3cc4ccc(O[C@H]5OCC[C@@H](O)[C@H]5O)c(C)c4oc3=O)ccc2OC)c1	6.14	1.2	12.9	3.7
1.21	2.86	1.68	5.41	COc1cccc(-c2cc(C(=O)Nc3cc4cc(OC)c(OC5C=CCNC5)c(C)c4oc3=O)ccc2OC)c1 (stereo not drawn)	11.6	5.4	3.57	5.9
> 100	2.5	> 100	11.4	COc1cccc(-c2cc(C(=O)Nc3cc4ccc(OC5CC(C)C[C@@H](O)[C@H]5O)c(C)c4oc3=O)ccc2OC)c1 (stereo partly drawn)	2.73	1.14	4.09	6.74
2.92	6.4	5.29	10.8	COc1cccc(-c2cc(C(=O)Nc3cc4ccc(OC5C=CCN(C)C5)c(C)c4oc3=O)ccc2OC)c1 (stereo not drawn)	11.4	1.22	1.73	7.7
2.91	2.8	2.07	6.14	COc1cccc(-c2cc(C(=O)Nc3cc4ccc(OC5CNC[C@@H](O)[C@H]5O)c(C)c4oc3=O)ccc2OC)c1 (stereo partly drawn)	5.89	4.9	6.33	5.6
0.11	1.19	0.52	1.47	COc1cc2cc(NC(=O)c3cc4ccccc4[nH]3)c(=O)oc2c(C)c1OC1CCN(C)CC1	1.24	1.47	0.87	1.42
35.2	12.7	> 100	21.4	COc1cccc(-c2cc(C(=O)Nc3cc4ccc(O[C@H]5C[C@H](O)CO5)c(C)c4oc3=O)ccc2OC)c1	24.1	3.72	10.1	6.9
1.49	2.67	1.41	5.86	COc1cccc(-c2cc(C(=O)Nc3cc4cc(OC)c(OC5CCCN(C)C5)c(C)c4oc3=O)ccc2OC)c1 (stereo not drawn)	19.1	10.5	6.86	13.2
> 100	15.9	> 100	3.47	COc1cccc(-c2cc(C(=O)Nc3cc4ccc(OC5CC(C)(C)C[C@@H](O)[C@H]5O)c(C)c4oc3=O)ccc2OC)c1 (stereo partly drawn)	8.5	1.24	2.49	18.8
5.36	37.4	9.8	25.6	CNCCOc1ccc2cc(NC(=O)c3ccc(OC)c(-c4cccc(OC)c4)c3)c(=O)oc2c1C	35.1	> 100	14	21.9
1.61	2.94	1.73	5.41	COc1cccc(-c2cc(C(=O)Nc3cc4ccc(OC5C=CCNC5)c(C)c4oc3=O)ccc2OC)c1 (stereo not drawn)	3.4	4.27	4.4	6.54

More lines, now with the values behind:

SMILES	IC50 (SK-BR-3) [µM]	IC50 (B16-F10) [µM]	IC50 (MCF7) [µM]	IC50 (SK-MEL-28) [µM]	IC50 [1] [µM]	IC50 [2] [µM]	IC50 [3] [µM]	IC50 [4] [µM]
COc1cccc(-c2cc(C(=O)Nc3cc4ccc(OC5C=CCN(C)C5)c(OC)c4oc3=O)ccc2OC)c1 (stereo not drawn)	3.42	6.47	1.65	1.48	1.94	0.36	0.98	2.36
COc1cccc(-c2cc(C(=O)Nc3cc4ccc(OC5CCC[C@@H](O)[C@H]5O)c(C)c4oc3=O)ccc2OC)c1 (stereo partly drawn)	> 100	14.1	> 100	2.94	13.9	1.58	4.04	17.9
COc1cccc(-c2cc(C(=O)Nc3cc4ccc(O[C@@H]5O[C@H](CO)C[C@@H](O)[C@H]5O)c(C)c4oc3=O)ccc2OC)c1	9.59	9.6	11.1	10.7	5.8	3.23	4.58	5.7
COc1cccc(-c2cc(C(=O)Nc3cc4ccc(OC(C)=O)c(C)c4oc3=O)ccc2OC)c1	0.98	2.3	1.4	2.14	12.6	1.5	2.85	1.67
COc1cccc(-c2cc(C(=O)Nc3cc4ccc(OC5CCNCC5)c(OC)c4oc3=O)ccc2OC)c1	1.79	2.14	3.23	16.4	12.6	10.8	8.47	10.9
COc1cccc(-c2cc(C(=O)Nc3cc4ccc(OC5CCCN(C)C5)c(C)c4oc3=O)ccc2OC)c1 (stereo not drawn)	2.06	2.6	5.04	6.14	12.6	1.22	4.23	4.5
COc1cccc(-c2cc(C(=O)Nc3cc4ccc(OCCN(C)C)c(C)c4oc3=O)ccc2OC)c1	1.02	15.7	1.46	14.7	18.4	6.65	4.17	17.5
COc1cccc(-c2cc(C(=O)Nc3cc4ccc(O[C@@H]5OC[C@@H](O)[C@H]5O)c(OC)c4oc3=O)ccc2OC)c1	7.57	1.3	11.7	6.41	2.71	2.6	10.6	5.73
COc1cccc(-c2cc(C(=O)Nc3cc4ccc(OC5C=CCNC5)c(OC)c4oc3=O)ccc2OC)c1 (stereo not drawn)	3.07	3.41	1.43	5.49	6.71	6.45	4.88	5.97
COc1cccc(-c2cc(C(=O)Nc3cc4ccc(O[C@@H]5OCCC[C@H]5O)c(C)c4oc3=O)ccc2OC)c1	> 100	1.01	> 100	1.47	16.1	3.75	10.1	0.81
COc1cccc(-c2cc(C(=O)Nc3cc4cc(OC)c(OC5CNC[C@@H](O)[C@H]5O)c(C)c4oc3=O)ccc2OC)c1 (stereo partly drawn)	3.65	5.04	3.34	13.8	11.5	9.45	6.84	13.8
COc1cccc(-c2cc(C(=O)Nc3cc4cc(OC)c(OC5CCN(C)CC5)c(C)c4oc3=O)ccc2OC)c1	1.19	36.7	1.79	3.74	1.84	4.17	2.84	1.54
COc1cccc(-c2cc(C(=O)Nc3cc4cc(OC)c(OC5C=CCN(C)C5)c(C)c4oc3=O)ccc2OC)c1 (stereo not drawn)	1.96	6.14	5.27	31.5	18.4	4.49	3.87	16.4
COc1cccc(-c2cc(C(=O)Nc3cc4cc(OC)c(O)c(C)c4oc3=O)ccc2OC)c1	3.23	5.77	11.7	12.4	24.6	15.8	11.2	6.7
